In general, inhibition refers to the change of the read-out against control, counted positive when it falls. Lower therefore signals a weak effect.

The values that follow come from ChEMBL document CHEMBL1122401, “Synthesis and pharmacological activity of 6-[(E)-2-(2,6,6-trimethyl-1-cyclohexen-1-yl)ethen-1-yl]- and 6-(1,2,3,4-tetrahydro-1,1,4,4-tetramethyl-6-naphthyl)-2-naphthalenecarboxylic acids” (1983).

The structures appear in SMILES notation.

Experiment [1] deals with T1, Ornithine decarboxylase (Mus musculus) (UniProt P00860).
T1 sequence (whole entry): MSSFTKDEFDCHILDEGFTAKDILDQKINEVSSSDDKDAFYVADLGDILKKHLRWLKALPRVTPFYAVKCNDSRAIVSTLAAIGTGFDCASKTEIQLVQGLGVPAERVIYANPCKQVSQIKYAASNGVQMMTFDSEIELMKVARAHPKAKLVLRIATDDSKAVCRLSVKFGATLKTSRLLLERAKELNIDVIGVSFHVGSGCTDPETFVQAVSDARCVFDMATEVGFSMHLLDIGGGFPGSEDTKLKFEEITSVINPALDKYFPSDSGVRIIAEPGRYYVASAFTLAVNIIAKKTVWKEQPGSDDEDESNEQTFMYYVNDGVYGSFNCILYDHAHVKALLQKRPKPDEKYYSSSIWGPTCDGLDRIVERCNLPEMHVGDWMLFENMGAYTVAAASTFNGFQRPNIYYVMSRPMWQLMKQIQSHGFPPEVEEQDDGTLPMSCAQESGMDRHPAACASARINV
Description: Percent inhibition of induction of ODC(ornithine decarboxylase) by TPA in mouse skin at a dose of 17.0 nmol. The gist of the method:
(§1)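 ODC induction by the tumour-promoting phorbol ester TPA, measured in mouse dorsal epidermis. Retinoid was tested at 1.7 or 17 nmol dose levels. Activity is expressed as a percentage of that of retinoic acid at the same dose.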

The test system of experiment [2] is Cricetinae gen. sp. Description: Reversal of keratinization process in hamster tracheal organ culture at concentration of 10e-10 M expressed as percent of active cultures out of 13 cultures. The class given is functional, Trachea.
For experiment [3], the system named is Cricetinae gen. sp. Kind of experiment: Reversal of keratinization process in hamster tracheal organ culture at concentration of 10e-11 M expressed as percent of active cultures out of 5 cultures. The class given is functional, Trachea.
Experiment [4] is described as follows: Relative activity as reciprocal of the ratio of ED50 (retinoid) / ED50 (retinoic acid) when control was 6 x 10e-12. The class given is functional.
Experiment [5] concerns Cricetinae gen. sp. Description: Reversal of keratinization process in hamster tracheal organ culture at concentration of 10e-9 M expressed as percent of active cultures out of 12 cultures. The class given is functional, Trachea.
Experiment [6] deals with T1, Ornithine decarboxylase (Mus musculus). Kind of experiment: Percent inhibition of induction of ODC(ornithine decarboxylase) by TPA in mouse skin at a dose of 1.7 nmol. The gist of the method: as §1
The test system of experiment [7] is Cricetinae gen. sp. Description: Reversal of keratinization process in hamster tracheal organ culture at concentration of 10e-8 M expressed as percent of active cultures out of 7 cultures. The class given is functional, Trachea.
A short description of experiment [8]: Relative activity as reciprocal of the ratio of ED50 (retinoid) / ED50 (retinoic acid) when control was 3 x 10e-11. The class given is functional.
Experiment [9] relates to Cricetinae gen. sp. Kind of experiment: Reversal of keratinization process in hamster tracheal organ culture at concentration of 10e-9 M expressed as percent of active cultures out of 7 cultures. The class given is functional, Trachea.
In experiment [10] the test system is Cricetinae gen. sp. Kind of experiment: Reversal of keratinization process in hamster tracheal organ culture at concentration of 10e-11 M expressed as percent of active cultures out of 22 cultures. The class given is functional, Trachea.
Experiment [11] is described as follows: Relative activity as reciprocal of the ratio of ED50 (retinoid) / ED50 (retinoic acid) when control was 7 x 10e-12. The class given is functional.
The subject of experiment [12] is Cricetinae gen. sp. Kind of experiment: Reversal of keratinization process in hamster tracheal organ culture at concentration of 10e-10 M expressed as percent of active cultures out of 22 cultures. The class given is functional, Trachea.
Experiment [13] deals with Cricetinae gen. sp. Description: Reversal of keratinization process in hamster tracheal organ culture at concentration of 10e-12 M expressed as percent of active cultures out of 15 cultures. The class given is functional, Trachea.

As to `CC1=C(/C=C/c2ccc3cc(C(=O)O)ccc3c2)C(C)(C)CCC1`, the inhibition in experiment [1] was determined as 48%; in experiment [6] it was 30%. Also, the Active culture in the experiment on Cricetinae gen. sp. [2] was 46%; in the experiment with Cricetinae gen. sp. [3], 20%; in the experiment on Cricetinae gen. sp. [5], 92%; in the experiment on Cricetinae gen. sp. [7] it was 100%. Further, the Ratio in experiment [4] is 0.4.

In the case of `CC1=C(/C=C/C(C)=C/c2ccc(C(=O)O)cc2)C(C)(C)CCC1`, the Ratio in experiment [8] stood at 1.

Consider `CC1(C)CCC(C)(C)c2cc(-c3ccc4cc(C(=O)O)ccc4c3)ccc21`, for which the inhibition in [1] was 80%; in experiment [6], 56%. The Active culture in the experiment on Cricetinae gen. sp. [9] came to 100%; in the experiment with Cricetinae gen. sp. [10], 77%; in the experiment on Cricetinae gen. sp. [12], 95%; in the experiment on Cricetinae gen. sp. [13], 27%. For the same molecule, in experiment [11], the Ratio is over 10.
